Assay results as given in the RNAGym collection of RNA variant scans (doi:10.1126/science.aae0568).
Fewer inactive variants are shown than the library holds.

B1: tRNA (parent)
chain: GUUCCGUUGGCGUAAUGGUAACGCGUCUCCCUCCUAAGGAGAAGACUGCGGGUUCGAGUCCCGUACGGAACG

Variants of: B1
Test: yeast fitness relative to wild type (ratio to wild type); higher = fitter; tRNA-Arg(CCU), competitive growth, 37 C, YPD
In short: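 For this measurement, the tRNA-Arg(CCU) gene was varied by chemical synthesis at a 3% per-site mutation rate across 69 sites, and each variant was placed at the native genomic locus in Saccharomyces cerevisiae. The pooled strains went through a 24-hour competition in YPD at 37°C in six parallel replicates, with amplicons from start and end populations read by 100-nucleotide paired-end sequencing. Darwinian fitness relative to wild type followed from the change in each genotype's frequency. Genotypes needed ≥ 100 starting reads, and estimates < 0.5 were set to 0.5.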

Variant | yeast fitness
G17C C66A | 0.575
G17C A21U C33G | ≤ 0.5
G17A G48C | 0.827
G17A G48A | 0.951
G17A G25C A40U G63A | ≤ 0.5
G17C A20G U53G A70U | ≤ 0.5
G17C C27A U32C C61A C66U | ≤ 0.5
G17A G56C G58C | 0.585
G17C C22A U28C C66G G67C | ≤ 0.5
G17A U28A G51A C60G A65G C66G | ≤ 0.5
G17C A45G | 0.546
G17C A21G C33A C49U | ≤ 0.5
G17C U28A | 0.554
G17C A37C A45U | 0.659
G17C C49A | 0.571
G17C C49U | 0.768
G17C C34A A57C | 0.561
G17A G41C C55A | ≤ 0.5
G17C G41C | 0.664
G17C C49U C61G C66U | ≤ 0.5
G17C A21G C27U C33G A42U G48A A57G | ≤ 0.5
G17C A20G G51A | ≤ 0.5
G18A A37U | 0.6
G18A A37C | 0.727

Variant | yeast fitness
G17C C34G A37C C62A | 0.561
G17C C27U U64C | ≤ 0.5
G17A G58C C62U | 0.543
G17C G18C C22A U28C C60A C66U | 0.677
G17C C29U U32A C46U C60A C66G | ≤ 0.5
G17U A37U A57C | ≤ 0.5
G17C C46G C55U | 0.571
G17C U19C | 0.785
G17C A21U | 0.559
G17C A20U A42U | 0.604
G17C G23C C31G G50C C60A G63A | ≤ 0.5
G17A G41U A57C | ≤ 0.5
G18A A21U U32A | 0.593
G17C U53G | ≤ 0.5
G17U A40C | 0.823
G17A G41C | 0.816
G17A G50C C60A | ≤ 0.5
G17C C24G U28A C30U G38U A65U A69C | ≤ 0.5
G17C C22G U26A A43G C61U A65U | ≤ 0.5
G18A A36C U64A | 0.575
G17A U35G A65U | ≤ 0.5
G17C C27A C61G | ≤ 0.5
G18A | 0.76
G17C G48C A65G | 0.562

Variant | yeast fitness
G17C C31U A42C C49A | 0.534
G17A G23C U54A C61G | ≤ 0.5
G17C C31U A42C U53G | ≤ 0.5
G17C C29U A37C G67A | 0.575
G17A G41A C60G A65G | ≤ 0.5
G18A A20U U59G | ≤ 0.5
G17A U32C A40G A65C | ≤ 0.5
G17A G58A C61U | 0.59
G17C A21U A57U | 0.564
G17A G38C A45U C66U | ≤ 0.5
G17C U32A C66U A70G | ≤ 0.5
G17C A45C G48A U59A | 0.622
G17A G18C G39C A69U | ≤ 0.5
G17U C27G C30U C60A | ≤ 0.5
G17C U19C G68U | 0.569
G17A U54A G56C G68A | ≤ 0.5
G18A A21G C66U | ≤ 0.5
G17C A42C C60A | ≤ 0.5
G17C C24A A69C | 0.553
G17C G56C G58C | ≤ 0.5
G17C G48A A65C | 0.654
G17C C30G C60G | 0.904
G17C G18C C22A | ≤ 0.5
G17C C27U A37G A65G | ≤ 0.5

Variant | yeast fitness
G17C U32C | 0.644
G17C C34U G68A | 0.536
G17A U35G G48C | 0.502
G17C G38A | 0.599
G17C C46U G50C C55A G63A C66U | ≤ 0.5
G18A A20U A69U | 0.686
G17C A65U | 0.649
G17C A65C | 0.67
G17C C24G G48C | ≤ 0.5
G17C C33U G56A A69U | ≤ 0.5
G18A A20U A36U A65U | ≤ 0.5
G17A G51C | 0.543
G17A G58A A69C | 0.575
G17A G18C A20G G39C | ≤ 0.5
G17C C22U C29G G51C | ≤ 0.5
G17C A57U | 0.52
G17A U19G A37G C66U A69U | 0.562
G17C C29G U32G G38A U53C | ≤ 0.5
G17C C22A C31G C55G | ≤ 0.5
G18A A21C A43C G48A G52A G63A | ≤ 0.5
G17C G23C C33G G50A G68A | ≤ 0.5
G17A U53G C55U | ≤ 0.5
G18A A57C | 0.626
G18A A57G | 0.854

Variant | yeast fitness
G17A G48A A57G | ≤ 0.5
G17U C55U A70G | ≤ 0.5
G17A G63A A69C | 0.537
G17A U54A G56C | 0.597
G17C A20G C30G A65U | ≤ 0.5
G17C A42U C62U | 0.645
G17C U19A A36C A37U A65C | 0.592
G17A U19C C34A A40G C66U | ≤ 0.5
G17C G51A U59A C66A | ≤ 0.5
G17U A45U C55U A70C | ≤ 0.5
G17C A43U C62U | 0.632
G17C U19C A65G | 0.573
G17C C24G C30U G50C | ≤ 0.5
G17C U26C C46U U64A | ≤ 0.5
G17C A20G | 0.553
G17U A21G C46U | 0.588
G17C U64C | 0.845
G17C U64A | 0.662
G17C G38C G52C | ≤ 0.5
G17C C46G A57U G63A | ≤ 0.5
G17A G18A A42C C61U | ≤ 0.5
G17C C29G G39A A70U | ≤ 0.5
G17C A42U G44C A45U G58A | ≤ 0.5
G17C C22U U32C A40U A65G | ≤ 0.5

Variant | yeast fitness
G17A U35A U54G | ≤ 0.5
G17C U19C C27U A65C | 0.641
G17C A43U G56A A70U | ≤ 0.5
G17C C55U G63C G67C | ≤ 0.5
G17A U19A C30G | 0.66
G17C U19C U59A | ≤ 0.5
G17C G18C C22A C61U | ≤ 0.5
G17C U47A | 0.695
G17C G23C U47G | ≤ 0.5
G17C G23C A43U C49A | 0.613
G17U C46G U54G | ≤ 0.5
G17A C66U | 0.725
G17C G56C G68A | ≤ 0.5
G18A A21C G23U U32A A42U G48C | ≤ 0.5
G17C C55U A69U | ≤ 0.5
G17A U54C | 0.67
G17A U35A G44A G50A | ≤ 0.5
G17C C29U U32A C46U | ≤ 0.5
G17C A21C C34G A37U A42U A57G | ≤ 0.5
G17C C22G A42G C46A | ≤ 0.5
G17C G39A | 0.665
G17A U19A G23A C34U | ≤ 0.5
G17C C34U A57G A70U | 0.558
G17A U47C | 0.774

Variant | yeast fitness
G17A U47A | 0.823
G18A A20U C29G A37U C55A C66U | ≤ 0.5
G17C C22U U32C C46U | ≤ 0.5
G17A U26C U28C A42C C66U | ≤ 0.5
G17C G25C C61U | ≤ 0.5
G17A U32A C49U C62A G67C | ≤ 0.5
G17C C22U U32C A40U C66U | ≤ 0.5
G18A A21U G48A | 0.571
G17C G48U | ≤ 0.5
G17C G18A C27U C46U G58A | ≤ 0.5
G17C C22G C30U G41C C46U A65U | ≤ 0.5
G18A A40G A65G | ≤ 0.5
G17C A21U C33G G38A G52A | ≤ 0.5
G17A G50A | 0.833
G17C U32G C34A A40U A43C | ≤ 0.5
G17A G41C C46A | 0.68
G17C C22G C29A C46U A65C | ≤ 0.5
G17A G51A G56C G58C | ≤ 0.5
G18A A20U C27G | 0.526
G18A A37G G52C C61A | ≤ 0.5
G17A U64C C66U | 0.69
G17C C24G C46G U59C | ≤ 0.5
G17C A42U A70G | 0.653
